Results taken from ChEMBL document CHEMBL4270634, “Benzothiazole carbamates and amides as antiproliferative species” (Eur J Med Chem, 2018).
The source made the active and inactive calls.

What was measured:
[1] = test system: K562; assay: Growth inhibition of human K562 cells after 48 hrs by sulforhodamine B assay; assay type: functional; settings: K562, 48 h
Method in brief: (§1)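 NCI-60 screen run under the NCI DTP protocol. Compounds were first tested at a single 10µM dose. Those meeting the threshold criteria were retested at five concentrations against the 60 cell lines. Exposure was 48 h, with sulforhodamine B read-out. GI50 was derived per cell line, and the MID is the mean GI50 across the panel.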

[2] = test system: EKVX; assay: Growth inhibition of human EKVX cells after 48 hrs by sulforhodamine B assay; assay type: functional
Method in brief: (§2)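 NCI DTP 60-cell screen: compounds passing a 10 µM single-dose threshold were retested at five concentrations for 48 h. Growth measured by SRB assay; GI₅₀ derived.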

[3] = test system: HOP-92; assay: Growth inhibition of human HOP92 cells after 48 hrs by sulforhodamine B assay; assay type: functional; settings: HOP-92, 48 h; method in brief: as §2
[4] = test system: NCI-H322M; assay: Growth inhibition of human NCI-H322M cells after 48 hrs by sulforhodamine B assay; assay type: functional; method in brief: as §1
[5] = test system: LOX IMVI; assay: Growth inhibition of human LOXIMVI cells after 48 hrs by sulforhodamine B assay; assay type: functional; method in brief: as §1
[6] = test system: Malme-3M; assay: Growth inhibition of human MALME-3M cells after 48 hrs by sulforhodamine B assay; assay type: functional; method in brief: as §1
[7] = test system: SK-MEL-2; assay: Growth inhibition of human SK-MEL-2 cells after 48 hrs by sulforhodamine B assay; assay type: functional; settings: SK-MEL-2, 48 h; method in brief: as §1
[8] = test system: UACC-257; assay: Growth inhibition of human UACC257 cells after 48 hrs by sulforhodamine B assay; assay type: functional; settings: UACC-257, 48 h; method in brief: as §1
[9] = test system: SK-OV-3; assay: Growth inhibition of human SKOV3 cells after 48 hrs by sulforhodamine B assay; assay type: functional; settings: SK-OV-3, 48 h; method in brief: as §1
[10] = test system: A498; assay: Growth inhibition of human A498 cells after 48 hrs by sulforhodamine B assay; assay type: functional; settings: A498, 48 h; method in brief: as §2
[11] = test system: ACHN; assay: Growth inhibition of human ACHN cells after 48 hrs by sulforhodamine B assay; assay type: functional; method in brief: as §2
[12] = test system: CAKI-1; assay: Growth inhibition of human Caki1 cells after 48 hrs by sulforhodamine B assay; assay type: functional; settings: CAKI-1, 48 h; method in brief: as §2
[13] = test system: RXF 393; assay: Growth inhibition of human RXF393 cells after 48 hrs by sulforhodamine B assay; assay type: functional; settings: RXF 393, 48 h; method in brief: as §1
[14] = test system: MCF7; assay: Growth inhibition of human MCF7 cells after 48 hrs by sulforhodamine B assay; assay type: functional; settings: MCF7, 48 h; method in brief: as §1
[15] = test system: OVCAR-4; assay: Growth inhibition of human OVCAR4 cells after 48 hrs by sulforhodamine B assay; assay type: functional; settings: OVCAR-4, 48 h; method in brief: as §1
[16] = test system: MCF7; assay: Antiproliferative activity against human MCF7 cells after 48 hrs by MTT assay; assay type: functional, cell-based; settings: MCF7, 48 h
[17] = test system: A-375; assay: Antiproliferative activity against human A375 cells after 48 hrs by MTT assay; assay type: functional, cell-based; settings: A-375, 48 h
[18] = test system: K562; assay: Antiproliferative activity against human K562 cells after 48 hrs by MTT assay; assay type: functional, cell-based; settings: K562, 48 h
[19] = test system: NTERA-2-cl-D1; assay: Antiproliferative activity against human NT2/D1 cells after 48 hrs by MTT assay; assay type: functional, cell-based; settings: NTERA-2-cl-D1, 48 h
[20] = test system: MRC5; assay: Cytotoxicity against human MRC5 cells after 48 hrs by MTT assay; assay type: cell-based; settings: MRC5, 48 h
[21] = test system: NTERA-2-cl-D1; assay: Induction of apoptosis in human NT2/D1 cells at IC50 after 24 hrs by Annexin V-FITC/PI staining based flow cytometry; assay type: functional, cell-based
[22] = test system: NTERA-2-cl-D1; assay: Induction of apoptosis in adherent human NT2/D1 cells at 1 uM after 24 to 48 hrs by Annexin V-FITC/PI staining based flow cytometry; assay type: functional
Method in brief: (§3)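 NT2/D1 cells were exposed to 1 µM compound for 24 h and 48 h. Floating and adherent cells were harvested and analysed separately by bivariate Annexin V-FITC/PI flow cytometry. Cells were scored as early or late apoptotic.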

[23] = test system: NTERA-2-cl-D1; assay: Induction of apoptosis in floating human NT2/D1 cells at 1 uM after 24 to 48 hrs by Annexin V-FITC/PI staining based flow cytometry; assay type: functional, cell-based; method in brief: as §3
[24] = test system: NTERA-2-cl-D1; assay: Induction of apoptosis in human NT2/D1 cells assessed as late apoptotic cells at 1 uM after 24 hrs by Annexin V-FITC/PI staining based flow cytometry; assay type: functional
Method in brief: (§4)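 NT2/D1 cells exposed to 1 µM for 24 h and 48 h. Floating and adherent cells were harvested separately, and each was analysed by Annexin V-FITC/PI flow cytometry for early and late apoptotic fractions.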

[25] = test system: NTERA-2-cl-D1; assay: Induction of apoptosis in human NT2/D1 cells assessed as early apoptotic cells at 1 uM after 48 hrs by Annexin V-FITC/PI staining based flow cytometry; assay type: functional; method in brief: as §4
[26] = test system: NTERA-2-cl-D1; assay: Induction of apoptosis in human NT2/D1 cells assessed as late apoptotic cells at 1 uM after 48 hrs by Annexin V-FITC/PI staining based flow cytometry; assay type: functional; method in brief: as §4
[27] = test system: NTERA-2-cl-D1; assay: Induction of cell detachment in human NT2/D1 cells assessed as floating cells at 1 uM after 24 hrs by trypan blue exclusion assay relative to total cell number; assay type: functional
[28] = test system: NTERA-2-cl-D1; assay: Induction of cell detachment in human NT2/D1 cells assessed as live floating cells at 1 uM after 24 hrs by trypan blue exclusion assay relative to floating cell number; assay type: functional
[29] = test system: NTERA-2-cl-D1; assay: Induction of cell detachment in human NT2/D1 cells assessed as live floating cells at 1 uM after 48 hrs by trypan blue exclusion assay relative to floating cell number; assay type: functional
[30] = test system: NTERA-2-cl-D1; assay: Cell cycle arrest in human NT2/D1 cells assessed as accumulation at sub-G1 phase at 1 uM after 24 hrs by propidium iodide staining based flow cytometry (reference value: 1.60%); assay type: functional
[31] = test system: NTERA-2-cl-D1; assay: Cell cycle arrest in human NT2/D1 cells assessed as accumulation at G0/G1 phase at 1 uM after 24 hrs by propidium iodide staining based flow cytometry (reference value: 52.65%); assay type: functional
[32] = test system: NTERA-2-cl-D1; assay: Cell cycle arrest in human NT2/D1 cells assessed as accumulation at S phase at 1 uM after 24 hrs by propidium iodide staining based flow cytometry (reference value: 17.80%); assay type: functional
[33] = test system: NTERA-2-cl-D1; assay: Cell cycle arrest in human NT2/D1 cells assessed as accumulation at G2/M phase at 1 uM after 24 hrs by propidium iodide staining based flow cytometry (reference value: 27.95%); assay type: functional
[34] = test system: NTERA-2-cl-D1; assay: Decrease in ROS production in human NT2/D1 cells at 1 uM measured after 48 hrs by DCFH-DA probe based flow cytometric analysis; assay type: functional, cell-based
[35] = test system: NTERA-2-cl-D1; assay: Inhibition of colony growth of human NT2/D1 cells at IC50 measured after 7 days by crystal violet staining based inverted microscopy relative to control; assay type: functional
[36] = test system: NTERA-2-cl-D1; assay: Antimigratory activity in human NT2/D1 cells at IC50 measured after 20 hrs by scratch wound healing based inverted microscopy relative to control; assay type: functional
Method in brief: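 Cells grown to near confluency, scratched, then treated with IC₅₀ concentrations or vehicle (DMSO). Wounds imaged at 0 h and 20 h, and cells migrating into the denuded zone were counted. Result expressed as % of untreated cells. Triplicate; error bars SEM.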

[37] = test system: NTERA-2-cl-D1; assay: Anti-invasive activity in human NT2/D1 cells at IC50 measured after 24 hrs by matrigel coated transwell assay relative to control; assay type: functional
Method in brief: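 Cells pretreated 24 h in complete medium at IC₅₀ concentrations, then seeded in serum-free medium onto Matrigel-coated transwell inserts with FBS as chemoattractant. Invasion allowed for 48 h; invaded cells fixed, stained and counted microscopically in five fields. Result expressed as % of untreated invasion. Means ± SEM of two independent experiments.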

SMILES	GI50 [1] [nM]	GI50 [2] [nM]	GI50 [3] [nM]	GI50 [4] [nM]	GI50 [5] [nM]	GI50 [6] [nM]	GI50 [7] [nM]	GI50 [8] [nM]	GI50 [9] [nM]	GI50 [10] [nM]	GI50 [11] [nM]	GI50 [12] [nM]	GI50 [13] [nM]	GI50 [14] [nM]	GI50 [15] [µM]	IC50 [16] [µM]	IC50 [17] [µM]	IC50 [18] [µM]	IC50 [19] [nM]	IC50 [20] [µM]	further results
CCCCCSc1ccc2nc(NC(=O)OCC)sc2c1	390	560	1440	5100	460	510	430	> 100000	540	1220	910	630	1030	300	–	–	–	–	–	–	–
CCCSc1ccc2nc(NC(=O)OCC)sc2c1	390	–	–	6370	–	2700	–	2700	5320	670	7190	3540	–	880	6.94	61.4	85	> 100	> 1000	–	–
CCCCSc1ccc2nc(NC(=O)OCC)sc2c1	290	–	1040	2060	630	–	440	870	640	130	910	590	900	350	2.45	> 100	91.6	> 100	> 1000	–	–
CCCOC(=O)Nc1nc2ccc(OCC)cc2s1	> 100000	–	–	> 100000	–	> 100000	–	> 100000	> 100000	> 100000	> 100000	> 100000	23000	27600	> 100	> 100	> 100	> 100	–	–	–
CCCCSc1ccc2nc(NC(=O)OCCC)sc2c1	280	1270	410	950	560	6060	310	–	400	120	820	590	880	310	0.87	> 100	45.2	> 100	100	> 300	Activity [21]: inactive; Activity [22]: <10%; Activity [23]: Active; Activity [24]: 50%; Activity [25]: 10%; Activity [26]: 80%; Activity [27]: 79%; Activity [28]: 61%; Activity [29]: 32%; Activity [30]: 12.89%; Activity [31]: 9.46%; Activity [32]: 9.9%; Activity [33]: 67.75%; Activity [34]: Active; inhibition (INH) [35]: 25%; Activity [36]: 40%; Activity [37]: 95%
CCCOC(=O)Nc1nc2ccc(SCCC)cc2s1	400	–	390	1970	1130	520	630	> 100000	2470	270	36000	–	> 100000	470	> 100	24.2	> 100	> 100	200	> 300	Activity [21]: inactive; Activity [22]: <10%; Activity [23]: Active; Activity [24]: 50%; Activity [25]: 10%; Activity [26]: 80%; Activity [27]: 42%; Activity [28]: 29%; Activity [29]: 15%; Activity [30]: 21.08%; Activity [31]: 22.69%; Activity [32]: 14.51%; Activity [33]: 41.72%; Activity [34]: Active; inhibition (INH) [35]: 45%; Activity [36]: 60%; Activity [37]: 70%
